# In ChEMBL document CHEMBL4732158, “Bicyclic Ligand-Biased Agonists of S1P: Exploring Side Chain Modifications to Modulate the PK, PD, and Safety Profiles” (J Med Chem, 2021):
# What was measured:
# [1] = AUC ratio in orally dosed human blood assessed as phosphate metabolite to parent compound; assay type: ADME, organism-based; conditions: po
# [2] = AUC ratio in orally dosed Beagle dog blood assessed as phosphate metabolite to parent compound; assay type: ADME, organism-based, Canis lupus familiaris; conditions: in vivo, po
# Procedure, shortened: (§1)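 Phosphate-to-parent ratio computed as blood AUC ratio after oral dosing in rats, dogs and monkeys.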
# [3] = AUC ratio in orally dosed Sprague-Dawley rat blood assessed as phosphate metabolite to parent compound; assay type: ADME, organism-based; conditions: in vivo, po; procedure, shortened: as §1
# [4] = AUC ratio in orally dosed cynomolgus monkey blood assessed as phosphate metabolite to parent compound; assay type: ADME, organism-based, Macaca fascicularis; conditions: in vivo, po; procedure, shortened: as §1
# [5] = Drug metabolism in Lewis rat blood assessed as parent compound concentration at 0.5 mg/kg, po measured at 24 hrs by LC-MS/MS analysis; assay type: ADME, organism-based; conditions: Lewis, blood, read-out: Ct
# Procedure, shortened: (§2)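 Lewis rats (n = 2−4) dosed orally at 0.5, 1, 2 or 5 mg/kg; blood parent and phosphate metabolite concentrations and lymphocyte counts taken 4 and 24 h post-dose; phosphate-to-parent ratio from 24 h levels; significance versus vehicle by ANOVA with Dunnett's test.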
# [6] = Reduction in circulating lymphocytes count in Lewis rat at 0.5 mg/kg, po measured at 4 hrs by hematology analyzer based analysis; assay type: ADME, organism-based; parameters: scale not given: the % may be the effect or the level left; conditions: in vivo; procedure, shortened: as §2
# [7] = Reduction in circulating lymphocytes count in Lewis rat at 0.5 mg/kg, po measured at 24 hrs by hematology analyzer based analysis; assay type: ADME, organism-based; parameters: scale not given: the % may be the effect or the level left; conditions: in vivo; procedure, shortened: as §2
# [8] = Drug metabolism in Lewis rat blood assessed as parent compound concentration at 0.5 mg/kg, po measured at 4 hrs by LC-MS/MS analysis; assay type: ADME, organism-based; procedure, shortened: as §2
# [9] = Cardiotoxicity in human iPSC derived cardiomyocytes assessed as change in heart rate at 10 nM measured over 2 hrs by multi-electrode array relative to control; assay type: toxicity, cell-based; conditions: stem cell-derived cardiomyocyte, 0.01 µM
# Procedure, shortened: (§3)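 Phosphate metabolite of each compound prepared and tested on cultured human induced pluripotent stem cell-derived cardiomyocytes at 1 and 10 nM; beat rate change averaged over three or more replicates per concentration unless noted (some n = 2).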
# [10] = Cardiotoxicity in human iPSC derived cardiomyocytes assessed as change in heart rate at 1 nM measured over 2 hrs by multi-electrode array relative to control; assay type: toxicity, cell-based; conditions: stem cell-derived cardiomyocyte, 0.001 µM; procedure, shortened: as §3
# [11] = Drug concentration in Lewis rat blood assessed as concentration of parent compound at 5 mg/kg, po measured at 4 hrs by LC-MS/MS analysis; assay type: ADME, organism-based; conditions: read-out: Ct; procedure, shortened: as §2
# [12] = test system: Rattus norvegicus; test: Reduction in circulating lymphocytes count in Lewis rat at 5 mg/kg, po measured at 4 hrs by hematology analyzer based analysis; assay type: functional; parameters: scale not given: the % may be the effect or the level left
# Procedure, shortened: (§4)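 Lewis rats (n = 2−4) dosed orally; whole-blood lymphocyte counts taken 4 h and 24 h after dosing and reduction expressed versus vehicle-treated rats. Significance by ANOVA with Dunnett's test (p < 0.05 vs vehicle). Blood levels of parent and phosphate metabolite measured at the same time points in this PK/PD screen.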
# [13] = Drug concentration in Lewis rat blood assessed as concentration of parent compound at 5 mg/kg, po measured at 24 hrs by LC-MS/MS analysis; assay type: ADME, organism-based; conditions: in vivo, 5 mg/kg, 24 h, BLD = below limit of detection; procedure, shortened: as §2
# [14] = Reduction in circulating lymphocytes count in Lewis rat at 5 mg/kg, po measured at 24 hrs by hematology analyzer based analysis; assay type: ADME, organism-based; parameters: scale not given: the % may be the effect or the level left; conditions: in vivo; procedure, shortened: as §4
# [15] = Pulmonary toxicity in Lewis rat assessed as fold elevation of BAL protein content at 5 mg/kg, po by chemistry analyzer based analysis relative to control; assay type: organism-based; conditions: in vivo
# Procedure, shortened: (§5)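 Lewis rats dosed orally; bronchoalveolar lavage protein measured at study end, expressed as fold over vehicle control.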
# [16] = Drug concentration in Lewis rat blood assessed as concentration of parent compound at 2 mg/kg, po measured at 4 hrs by LC-MS/MS analysis; assay type: ADME, organism-based; conditions: read-out: Ct; for concentration at 4 h: Lewis, blood; procedure, shortened: as §2
# [17] = Pulmonary toxicity in Lewis rat assessed as fold elevation of BAL protein content at 10 mg/kg, po by chemistry analyzer based analysis relative to control; assay type: organism-based; conditions: in vivo, 2 mg/kg, in the assay text read “2 mg/kg” for “10 mg/kg”; procedure, shortened: as §5
# [18] = Drug concentration in Lewis rat blood assessed as concentration of parent compound at 2 mg/kg, po measured at 24 hrs by LC-MS/MS analysis; assay type: ADME, organism-based; conditions: in vivo, read-out: Ct; procedure, shortened: as §2
# [19] = Reduction in circulating lymphocytes count in Lewis rat at 2 mg/kg, po measured at 24 hrs by hematology analyzer based analysis; assay type: Functional, organism-based; parameters: scale not given: the % may be the effect or the level left; conditions: in vivo; procedure, shortened: as §4
# [20] = Ratio of drug metabolism in Lewis rat blood assessed as phosphate ester metabolite to parent drug at 2 mg/kg, po measured at 24 hrs by LC-MS/MS analysis; assay type: ADME, organism-based; conditions: in vivo; procedure, shortened: as §2
# [21] = test system: Rattus norvegicus; test: Reduction in circulating lymphocytes count in Lewis rat at 2 mg/kg, po measured at 4 hrs by hematology analyzer based analysis; assay type: functional; parameters: scale not given: the % may be the effect or the level left; conditions: 2 mg/kg, 4 h; procedure, shortened: as §4
# [22] = Pulmonary toxicity in Lewis rat assessed as fold elevation of BAL protein content at 15 mg/kg, po by chemistry analyzer based analysis relative to control; assay type: organism-based; conditions: in vivo; procedure, shortened: as §5
# [23] = Half life in Lewis rat at 2 mg/kg, po measured at 4 to 72 hrs; assay type: ADME, organism-based; conditions: Lewis, in vivo, time 4-72 hrs
# Procedure, shortened: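 Half-life estimated from oral-dosing blood PK profiles in Lewis rats sampled at four time points: 4, 24, 48 and 72 h.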
# [24] = Pulmonary toxicity in Lewis rat assessed as fold elevation of BAL protein content at 2 mg/kg, po by chemistry analyzer based analysis relative to control; assay type: organism-based; conditions: in vivo; procedure, shortened: as §5
# [25] = biological target: Sphingosine 1-phosphate receptor 3 (Homo sapiens, UniProt Q99500); test: Agonist activity at recombinant human S1P3 expressed in CHO cell membranes assessed as stimulation of [35S]-GTPgammaS binding measured after 45 mins by liquid scintillation counting method; assay type: functional, Membrane
# [26] = biological target: T1, Sphingosine 1-phosphate receptor 1 (Homo sapiens, UniProt P21453); test: Agonist activity at human recombinant C-terminal GFP-fused S1P1 expressed in CHO cells assessed as induction of receptor internalization incubated for 50 mins by fluorescence based confocal laser scanning microscopic analysis; assay type: cell-based
# [27] = biological target: T1, Sphingosine 1-phosphate receptor 1; test: Agonist activity at recombinant human S1P1 expressed in CHO cell membranes assessed as stimulation of [35S]-GTPgammaS binding measured after 45 mins by liquid scintillation counting method; assay type: functional, Cell membrane
# [28] = biological target: T1, Sphingosine 1-phosphate receptor 1; test: Agonist activity at human recombinant S1P1 expressed in CHO cells assessed as stimulation of ERK phosphorylation incubated for 7 mins by microplate reader analysis; assay type: cell-based
# [29] = biological target: T1, Sphingosine 1-phosphate receptor 1; test: Displacement of [33P]-SIP from human recombinant S1P1 expressed in CHO cell membranes measured after 45 mins by TopCount scintillation counting method; parameters: species or system Cell membrane
# T1 sequence (P21453 whole entry, the tested form may be a part): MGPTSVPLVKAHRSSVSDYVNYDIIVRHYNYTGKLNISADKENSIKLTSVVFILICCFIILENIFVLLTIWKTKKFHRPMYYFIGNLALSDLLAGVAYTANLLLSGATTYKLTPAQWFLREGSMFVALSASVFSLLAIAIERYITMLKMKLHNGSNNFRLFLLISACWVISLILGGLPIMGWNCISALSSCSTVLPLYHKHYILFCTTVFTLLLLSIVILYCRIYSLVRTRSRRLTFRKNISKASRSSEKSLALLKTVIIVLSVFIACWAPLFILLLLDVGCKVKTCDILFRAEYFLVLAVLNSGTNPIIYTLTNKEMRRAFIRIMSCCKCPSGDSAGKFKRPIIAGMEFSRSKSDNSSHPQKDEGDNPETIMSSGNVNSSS
# Chain of Sphingosine 1-phosphate receptor 3 (Q99500 whole entry, the tested form may be a part): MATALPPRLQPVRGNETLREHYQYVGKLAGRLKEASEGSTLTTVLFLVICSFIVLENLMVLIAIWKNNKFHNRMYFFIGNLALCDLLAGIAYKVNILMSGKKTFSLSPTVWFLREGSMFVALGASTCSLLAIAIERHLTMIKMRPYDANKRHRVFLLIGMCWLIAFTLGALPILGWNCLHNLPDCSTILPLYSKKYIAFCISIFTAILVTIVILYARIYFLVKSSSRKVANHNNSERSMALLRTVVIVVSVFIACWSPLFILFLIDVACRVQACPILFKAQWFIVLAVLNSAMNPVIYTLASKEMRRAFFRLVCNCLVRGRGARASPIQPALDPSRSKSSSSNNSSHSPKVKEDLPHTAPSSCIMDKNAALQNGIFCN
SMILES,Activity [9] [%],Activity [10] [%],concentration at 4 h [16] [nM],concentration [18] [nM],Activity [19] [%],Ratio [20],Activity [21] [%],half-life [23] [h],further results
CCCCCCCCc1ccc(CCC(N)(CO)CO)cc1 [FINGOLIMOD],–,–,–,–,–,–,–,–,Ratio AUC [1]: 0.42; Ratio AUC [2]: 3.7; Ratio AUC [3]: 5.6; Ratio AUC [4]: 5.9
CCCCCSC[C@@H]1CCc2cc([C@H]3CC[C@](N)(CO)C3)ccc2C1,–,–,–,–,–,–,–,–,"concentration at 24 h [5]: < 31 nM; Activity [6]: 0%; Activity [7]: 63%; Ct ([8]; in vivo, 0.5 mg/kg, 4 h, BLD = below limit of detection): Bld"
"CCCSCCC1CCc2cc([C@H]3CC[C@](N)(CO)C3)ccc2C1 (single isomer, unassigned)",-61,-26,–,–,–,–,–,–,"concentration at 24 h [5]: 20 nM; Activity [6]: 0%; Activity [7]: 60%; concentration at 4 h ([8]; Lewis, blood, read-out: Ct): 43 nM"
CCCCS(=O)(=O)C[C@@H]1CCc2cc([C@H]3CC[C@](N)(CO)C3)ccc2C1,–,–,–,–,–,–,–,–,concentration at 4 h [11]: 44 nM; Activity [12]: 13%; Ct [13]: Bld; Activity [14]: 16%; fold change (FC) [15]: 0.8
COCCCCC1CCc2cc([C@H]3CC[C@](N)(CO)C3)ccc2C1 (stereo in doubt; 13a),–,–,300,110,87,1.4,78,–,fold change (FC) [17]: 1.7
COCCCC1CCc2cc([C@H]3CC[C@](N)(CO)C3)ccc2C1 (stereo in doubt; 22a),–,–,141,33,74,2.8,76,13,fold change (FC) [22]: 3
COCCCCCCC1CCc2cc([C@H]3CC[C@](N)(CO)C3)ccc2C1 (stereo in doubt; 25a),-32,-16,265,69,84,3.9,70,31,fold change (FC) [24]: 1.7
CCOCCC[C@H]1CCc2cc([C@H]3CC[C@](N)(COP(=O)(O)O)C3)ccc2C1,–,–,–,–,–,–,–,–,EC50 [25]: > 1000 nM; EC50 [26]: 0.4 nM; EC50 [27]: 2.1 nM; EC50 [28]: 5.2 nM; IC50 [29]: 0.04 nM
COCCCCC1CCc2cc([C@H]3CC[C@](N)(CO)C3)ccc2C1 (stereo in doubt; 13b),-29,-15,–,78,78,0.77,65,16,"concentration ([16]; in vivo, 2 mg/kg, 4 h, 2 mg/kg, 4 h): 271 nM; fold change (FC) [17]: 2.1"
